NPY-Y2 PAM-ag: potentiates or activates human NPY-Y2 receptor. P49146. cells expressing NPY-Y2, potentiator/agonist read-out. activation, % at 3.6 µM. 220,000 tested, 0.45% active. AID 1359; in the data active means activation above about 27%;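 further: cells stimulated with NPY near EC25 plus isoproterenol at EC100; 0% = vehicle plus submaximal agonist and 100% = vehicle plus saturating agonist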
NPY-Y1 antag: NPY-Y1 (human) receptor antagonism. P25929. HEK293-CNG Y1 cells, membrane potential fluorescence; NPY at EC95, then isoproterenol. inhibition, % at 3.6 µM. 200,000 tested, 1% active. AID 1040;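 active means inhibition above the campaign mean inhibition of all tested compounds plus 3 SD, cut at about 20% in these data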;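 further: 0% = DMSO wells given NPY plus isoproterenol and 100% = isoproterenol alone without NPY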
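Material: HEK293 cells with Y1 receptor plus CNG channel; times: compound incubation 1 h at room temperature, readout 45 min post-stimulation; signal: fluorescence, membrane potential probe; read-out basis: fluorescence ratio normalized to % inhibition between controls; benchmarks: full-block control isoproterenol-only wells, zero-block control NPY plus isoproterenol wells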
S1P4 ag: human S1P4 receptor agonism; O95977; S1P4-expressing cell line, agonist reporter assay; 220,000 tested, 0.35% active; AID 1509; activation, % at 4.98 µM; in the data active means activation above about 11%;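 further: 0% = DMSO vehicle and 100% = reference agonist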
NPY Y2 blocker: antagonists of human neuropeptide Y receptor Y2 | inhibition, % at 2.7 µM | NPY-Y2 expressing cells, antagonist mode | 140,000 tested, 0.99% active | P49146 | AID 793; in the data active means inhibition above about 17%;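 further: 0% = vehicle with agonist challenge and 100% = reference antagonist with challenge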
NPY-Y1 PAM-ag: potentiates or activates human NPY-Y1 receptor; NPY-Y1 expressing cells, potentiator/agonist activation; activation, % at 3.6 µM; 220,000 tested, 0.37% active; in the data active means activation above about 33%, passing the limit was not always enough;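 further: cells stimulated with NPY at EC10 then isoproterenol at EC100; 0% = low agonist plus stimulus and 100% = saturating agonist plus stimulus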
S1P4 antagonist: human S1P4 receptor antagonism. O95977. S1P4-expressing cells, antagonist mode, reporter read-out. inhibition, % at 4.98 µM. 220,000 tested, 0.26% active; in the data active means inhibition above about 29%;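 further: 0% = wells stimulated with agonist and 100% = vehicle wells without agonist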
S1P4 ag conf: confirmation of human S1P4 receptor agonists. shares compounds with S1P4 ag. S1P4 agonist cell-based reporter assay. activation, % at 4.98 µM. 740 tested, 7% active. AID 1523; in the data active means activation above about 12%;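 further: 0% = vehicle and 100% = full reference agonist response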
S1P1 ag: activates human S1P1, counter-screen for S1P4 agonists; shares compounds with S1P4 ag; S1P1 agonist cell-based assay, activation; activation, % at 4.98 µM; 740 tested, 4% active; AID 1563; in the data active means activation above about 21%;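 further: 0% = vehicle wells and 100% = reference agonist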
Target sequence (P21453 whole entry, looked up): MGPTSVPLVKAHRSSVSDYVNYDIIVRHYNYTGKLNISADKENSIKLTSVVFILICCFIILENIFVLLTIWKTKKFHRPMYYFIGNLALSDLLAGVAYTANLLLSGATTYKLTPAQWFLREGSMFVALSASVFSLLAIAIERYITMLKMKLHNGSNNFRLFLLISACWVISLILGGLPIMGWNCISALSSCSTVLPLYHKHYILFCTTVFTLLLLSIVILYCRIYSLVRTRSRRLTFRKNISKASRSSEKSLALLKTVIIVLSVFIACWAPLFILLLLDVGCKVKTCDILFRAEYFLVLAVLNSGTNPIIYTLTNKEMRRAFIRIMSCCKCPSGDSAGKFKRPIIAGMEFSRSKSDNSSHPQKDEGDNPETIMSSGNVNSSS
Active calls of the source: *. A selection: hits, their analogues and other compounds. The true share with any hit is near 2.4%.

For Cc1oc(-c2cc(F)ccc2F)nc1CN1CCN(C)C(=O)[C@@H]1C the results were NPY-Y2 PAM-ag -1, NPY-Y1 antag 2, S1P4 ag 15*, NPY-Y1 PAM-ag -5, S1P4 antagonist -8, S1P4 ag conf -1 and S1P1 ag -7.
For OCCC1CN(Cc2ccc(Oc3ncccn3)cc2)CCN1C1CCCC1 (centres undefined) the results were NPY-Y2 PAM-ag 11, NPY-Y1 antag 3, S1P4 ag -1, NPY-Y1 PAM-ag 3 and S1P4 antagonist -2.
For Cc1nn(C)c(=O)n1N(C)c1ncc(C(F)(F)F)cc1Cl the results were NPY-Y2 PAM-ag -6, NPY-Y1 antag 0, S1P4 ag 3, NPY-Y1 PAM-ag -13 and S1P4 antagonist -5.
`COc1ccc2occ(C(=O)c3cccs3)c2c1` gave NPY-Y2 PAM-ag 5, NPY-Y1 antag 4, S1P4 ag 166*, NPY Y2 blocker 0, NPY-Y1 PAM-ag -17, S1P4 antagonist -8, S1P4 ag conf -1 and S1P1 ag 3.
`CC1CCN(c2nc(-c3ccccc3O)nc3ccccc23)CC1` gave NPY-Y2 PAM-ag 9, NPY-Y1 antag -1, S1P4 ag -2, NPY Y2 blocker 0, NPY-Y1 PAM-ag -6 and S1P4 antagonist -9.
Screening O=C(NNC(=S)NCc1ccccc1)c1ccc2c(c1)OCO2 returned NPY-Y2 PAM-ag -19, NPY-Y1 antag 10, S1P4 ag -2, NPY Y2 blocker 7, NPY-Y1 PAM-ag -13 and S1P4 antagonist -6.
Screening Cc1cccc(C(=O)NNc2ncnc3c2cnn3C)c1 returned NPY-Y2 PAM-ag -10, NPY-Y1 antag -5, S1P4 ag 15*, NPY-Y1 PAM-ag 15, S1P4 antagonist -8, S1P4 ag conf -2 and S1P1 ag 3.
`CCc1c(-c2ccccc2)[n+](=O)c2c(n1[O-])CCC2` gave NPY-Y2 PAM-ag 19, S1P4 ag 2, NPY-Y1 PAM-ag 12 and S1P4 antagonist -7.
Cc1ccccc1-n1c(=O)[nH]c(=O)c2c(N)c(C(=O)c3ccc(Cl)cc3)sc21 was read as NPY-Y2 PAM-ag 7, NPY-Y1 antag -1, S1P4 ag 83*, NPY Y2 blocker 5, NPY-Y1 PAM-ag 3, S1P4 antagonist -2, S1P4 ag conf -2 and S1P1 ag -7.
Screening Cc1sc2ncnc(NCCCN3CCCC3=O)c2c1C returned NPY-Y2 PAM-ag -6, NPY-Y1 antag 0, S1P4 ag 1, NPY-Y1 PAM-ag -11 and S1P4 antagonist -23.
O=C(O)c1ccc(N2C(=O)/C(=C/C=C/c3ccccc3)SC2=S)cc1 was read as NPY-Y2 PAM-ag 10, NPY-Y1 antag 2, S1P4 ag 15*, NPY-Y1 PAM-ag 15, S1P4 antagonist 0, S1P4 ag conf -2 and S1P1 ag 0.
For O=C(c1cnc2ccc(Cl)cc2c1Cl)N1CCOCC1 the results were NPY-Y2 PAM-ag -11, NPY-Y1 antag 2, S1P4 ag 26*, NPY-Y1 PAM-ag -8, S1P4 antagonist -6, S1P4 ag conf -1 and S1P1 ag 0.
For O=C(c1cnn2c(C(F)F)cc(-c3ccccc3)nc12)N1CCCCC1c1cccnc1 (centres undefined) the results were NPY-Y2 PAM-ag -7, S1P4 ag 3, NPY-Y1 PAM-ag -17 and S1P4 antagonist 7.
For COc1ccc(NC(=O)CSc2nc3c(c(=O)n2-c2ccc(F)cc2)SCC3)c(OC)c1 the results were NPY-Y2 PAM-ag -12, NPY-Y1 antag 5, S1P4 ag 13*, NPY Y2 blocker 4, NPY-Y1 PAM-ag -23, S1P4 antagonist -18, S1P4 ag conf -2 and S1P1 ag -9.
For CN(C(=S)NC(=O)Cc1ccccc1)c1ccccc1 the results were NPY-Y2 PAM-ag -2, NPY-Y1 antag 0, S1P4 ag 13*, NPY-Y1 PAM-ag 0, S1P4 antagonist -27, S1P4 ag conf -2 and S1P1 ag -3.
For CCOC(=O)CNc1c(-c2ccccc2)nc2ccc(Cl)cn12 the results were NPY-Y2 PAM-ag -12, NPY-Y1 antag 1, S1P4 ag 1, NPY Y2 blocker -1, NPY-Y1 PAM-ag 5 and S1P4 antagonist -15.
Screening Cn1c(-c2cc3ccc(OC(=O)C(C)(C)C)cc3oc2=O)nc2ccccc21 returned NPY-Y2 PAM-ag -6, NPY-Y1 antag 0, S1P4 ag 24*, NPY Y2 blocker 1, NPY-Y1 PAM-ag -9, S1P4 antagonist 7, S1P4 ag conf 18* and S1P1 ag 11.
Screening CCNc1cc(N2CCOCC2)nc(SC)n1 returned NPY-Y2 PAM-ag -9, NPY-Y1 antag -1, S1P4 ag -2, NPY-Y1 PAM-ag 4 and S1P4 antagonist -18.
CCCN(CCC)c1ccc(/C=C/c2ccc3cc(OCC)ccc3n2)cc1 was read as NPY-Y2 PAM-ag -4, S1P4 ag 17*, NPY-Y1 PAM-ag -14, S1P4 antagonist -10, S1P4 ag conf 30* and S1P1 ag 47*.
`CCc1ccc(OC2=NS(=O)(=O)c3ccccc32)cc1` gave NPY-Y2 PAM-ag -3, NPY-Y1 antag 5, S1P4 ag 14*, NPY-Y1 PAM-ag 0, S1P4 antagonist -8, S1P4 ag conf -2 and S1P1 ag -6.
`Cc1c(NC(=O)COC(=O)c2ccc(S(=O)(=O)N3CCOCC3)cc2)c(=O)n(-c2ccccc2)n1C` gave NPY-Y2 PAM-ag -17, NPY-Y1 antag 1, S1P4 ag -2, NPY-Y1 PAM-ag -2 and S1P4 antagonist 0.
For Clc1ccc(CSc2nnc(-c3cccnc3)o2)cc1 the results were NPY-Y2 PAM-ag -19, NPY-Y1 antag -3, S1P4 ag 1, NPY Y2 blocker 1, NPY-Y1 PAM-ag -16 and S1P4 antagonist -17.
For C=Cn1cc[n+](CC(=O)c2ccc(C)cc2)c1 the results were NPY-Y2 PAM-ag -11, NPY-Y1 antag 1, S1P4 ag 18*, NPY-Y1 PAM-ag 17, S1P4 antagonist -3, S1P4 ag conf -2 and S1P1 ag -4.
Screening Cc1cccc(C(=O)OCC(=O)NCCCc2ccccc2)c1 returned NPY-Y2 PAM-ag 5, NPY-Y1 antag 5, S1P4 ag 0, NPY-Y1 PAM-ag -16 and S1P4 antagonist 3.
`CCOc1ccc(-c2nnn(CC(=O)NCc3ccccc3)n2)cc1` gave NPY-Y2 PAM-ag 6, NPY-Y1 antag 8, S1P4 ag 19*, NPY-Y1 PAM-ag -7, S1P4 antagonist -8, S1P4 ag conf -2 and S1P1 ag -6.
Screening O=C(O)C1CC=CCC1C(=O)Nc1ccccc1C(=O)N1CCN(c2ccc(Cl)cc2)CC1 (centres undefined) returned NPY-Y2 PAM-ag -3, NPY-Y1 antag 1, S1P4 ag 1, NPY-Y1 PAM-ag -2 and S1P4 antagonist -8.
